Assay results from publication PMC2847389 (ACS nano, 2010).

Assay: Circulation retention / AuNP probe clearance in vivo
Parameters: species or system athymic nude mice
Conditions: i.v., within the first hour, normalised to 1 min post-injection, n = 5
In short: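 Male Nu/nu mice, 6-8 weeks old, anaesthetised with Avertin (240 mg/kg i.p.). Dosed i.v. by tail vein with 1 mg probe in 100 μl water, or the equivalent dye-labeled peptide in sterile water. Serum was taken at each time point after euthanasia. 100 μl serum was incubated with DTT (~286 mM final) for 16 h at RT. Q670 read at 644/670 nm. Mean ± s.d., n = 5.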

% of initial administered amount removed from serum: more than 90%
Substance: Q670 (or BHQ2)-(His-Ser-Ser-Lys-Leu-Gln)-Cys [uncomplexed peptide]
